HNF4A DNA FP: change in binding of human HNF4 alpha to DNA; P41235; HNF4a-FITC DNA binding, fluorescence polarization, 1 h; activity change, % at 10 µM; actives 0.3% (n = 360,000); AID 1224865; in the data active means activity change above about 30%, passing the limit was not always enough
CSN inh: inhibitors of human CSN-mediated cullin deneddylation. Q92905. Purified CSN, SCF-Nedd8-OG deneddylation, fluorescence polarization. inhibition, % at 12.5 µM. actives 0.38% (n = 360,000). AID 651999;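 active means pattern-corrected inhibition above about 35%, with an unprinted fluorescence ratio check between 0.5 and 1.5, limit read from the data, passing the limit was not always enough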;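 further: 0% = enzyme with substrate and 100% = substrate without enzyme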
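Test system: Human Csn5 produced in HEK293T cells | Compound: 12.5 µM single point | Times: 90 min, room temperature | Signal: Fluorescence polarization readout | Read-out basis: % inhibition of substrate cleavage by Csn5 | Controls: no-enzyme wells high, enzyme-with-substrate wells low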
NR1D1 modulator: Rev-erb alpha (human) modulation. activity, % at 10 µM. Rev-erbα–FITC-DNA binding, fluorescence polarization, 90 min. P20393. actives 0.79% (n = 370,000);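 active means activity above about 14%, limit read from the data; passing the limit was not always enough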;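 further: 0% = DMSO wells with 35 nM protein and 100% = DMSO wells with 750 nM protein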
Target sequence (P20393 whole entry, looked up): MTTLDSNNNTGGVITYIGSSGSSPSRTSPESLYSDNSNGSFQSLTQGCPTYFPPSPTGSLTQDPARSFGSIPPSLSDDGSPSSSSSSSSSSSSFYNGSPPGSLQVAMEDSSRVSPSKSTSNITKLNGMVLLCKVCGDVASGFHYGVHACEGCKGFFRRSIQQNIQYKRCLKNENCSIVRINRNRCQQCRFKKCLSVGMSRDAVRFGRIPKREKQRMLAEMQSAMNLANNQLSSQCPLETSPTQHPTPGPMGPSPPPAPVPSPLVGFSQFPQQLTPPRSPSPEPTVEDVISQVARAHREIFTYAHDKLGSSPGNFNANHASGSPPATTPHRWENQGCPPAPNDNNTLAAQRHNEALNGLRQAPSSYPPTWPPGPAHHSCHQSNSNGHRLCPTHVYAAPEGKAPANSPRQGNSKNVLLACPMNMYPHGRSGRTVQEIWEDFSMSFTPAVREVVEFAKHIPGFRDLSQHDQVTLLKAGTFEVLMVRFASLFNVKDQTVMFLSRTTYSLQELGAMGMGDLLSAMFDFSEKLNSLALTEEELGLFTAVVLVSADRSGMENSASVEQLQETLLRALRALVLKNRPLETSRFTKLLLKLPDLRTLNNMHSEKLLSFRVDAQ
aDG glyco up: alpha-DG glycosylation activation | Pro5-aDG cells, alpha-DG glycosylation AlphaScreen (IIH6); 0% Pro5, 100% B10-LARGE cell signal | activation, % at 10 µM | actives 0.22% (n = 360,000) | AID 624168;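 active means activation of at least 8% versus controls, or a plate z-score of at least 8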;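 further: Pro5 are CHO cells carrying HIG-tagged alpha-DG that lacks glycosylation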
NR1D1 mod conf: Rev-erb alpha (human) modulation, hit confirmation. shares compounds with NR1D1 modulator. Rev-erb alpha FITC-DNA binding, fluorescence polarization, 90 min. activation, % at 25 µM. actives 61% (n = 3,000);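 active means activation at or above a set limit, or at least 3 SD above the negative control mean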;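 further: 0% = 35 nM protein with DMSO and 100% = 750 nM protein high control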
RORg DNA counter: affects RORgamma DNA binding in a Rev-erb alpha counter-screen; shares compounds with NR1D1 modulator; purified RORgamma protein-FITC-DNA binding, fluorescence polarization; IC50, µM; actives 8% (n = 910); AID 1259320;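 active means Compounds whose fitted half-maximal concentration for disrupting protein-DNA binding is below 10 micromolar; the record names Rev-erb in its text, so the target is in doubt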
* = called active by the depositor; i = inactive; / = not tested or not shown. This is a sample that favours compounds with a hit; in the whole collection about 1.5% have one here.

SMILES	HNF4A DNA FP	CSN inh	NR1D1 modulator	aDG glyco up	NR1D1 mod conf	others
CN(C)c1ccc(N=Nc2cccc(F)c2)cc1	7	5	12	0	/
CCc1nnc(NC(=O)CSc2nc3c(cc2C#N)CCCC3)s1	-3	6	34*	0	23*
CCC[C@H]1[C@@H](OC(=O)NC2CCCCC2)CC[C@@]23CCCN2C(=O)CCC[C@@H]13	/	/	0	/	/
C=C1C[C@@]23CCC4[C@@](C)(CCC[C@@]4(C)C(=O)O)C2CC[C@]1(O)C3 (stereo partly drawn)	3	3	13*	0	4
COc1ccc(C(C(=O)N(C)C2CCCC2)N(Cc2ccc(F)cc2)C(=O)c2cc(C)[nH]n2)cc1OC (stereo not drawn)	/	/	5	/	/
Cc1ccc2nc(N3CCN(S(=O)(=O)c4ccc(C)c(Cl)c4)CC3)c(C#N)cc2c1	1	4	189*	0	145*	RORg DNA counter=i
O=S1(=O)c2ccc(N3CCSCC3)cc2Oc2ccccc2CN1Cc1cn(Cc2ccc(C(F)(F)F)cc2)nn1	/	/	3	/	/
O=C(Nc1nc(-c2ccc(Cl)cc2Cl)cs1)c1ccc(OCC2CCCO2)cc1 (stereo not drawn)	-1	0	-1	1	/
O=C(NC1CCCCN(Cc2ccc(OC(F)(F)F)cc2)C1=O)c1ccc(F)c(F)c1 (stereo not drawn)	/	/	-5	/	/
NS(=O)(=O)c1ccc(CCn2c(=S)[nH]c3ccc(F)cc3c2=O)cc1	4	-3	58*	0	40*	RORg DNA counter=>40
N[C@@H](CC(=O)N1CCn2c(nnc2C(F)(F)F)C1)Cc1cc(F)c(F)cc1F	/	/	-3	/	/
CCOC(=O)c1c(NC(=O)CN(C)C2CCN(C)CC2)sc(C(=O)Nc2ccccc2)c1C	5	-4	3	4	/
CN[C@H]1C[C@H]2c3[nH]c4cccc(-c5ccc6c(c5)OCO6)c4c3CCN2C[C@H]1[C@H](C)O	/	/	6	/	/
COCCNS(=O)(=O)c1ccc2c3c(cccc13)C(=O)N2C	5	-1	-5	0	/
CC1(C)C=C2C(=NN(c3ccccc3)C(N)=C2C#N)CO1	-6	1	19*	0	11
O=C[C@H](O)[C@H]1OC(=O)[C@@H](O)[C@H]1O	/	/	-4	/	/
CCCCNC(=O)C[C@H]1C[C@@]2(C(=O)OC)C(=C[C@H](C(C)C)O[C@@H]2C2CC2)N(Cc2cccc3ccccc23)C1=O	/	/	2	/	/
Cn1cc(/C=N/NC(=O)c2cc3cc(Br)ccc3o2)c2ccccc21	1	2	9	0	/
CCc1cc2c(=O)[nH]c(Cc3ccc(Cl)cc3)nc2s1	2	-4	19*	0	18*
CCOC(=O)c1ccc(NC(=S)Nc2ccccc2)cc1	2	5	2	0	/
CC(C)(C)c1nc(SCC(=O)Nc2ccc(N3CCOCC3)cc2)c2ccccc2n1	-3	0	53*	1	17*
CCCCCc1ccc(OCCCC[n+]2ccccc2)c(CCCCC)c1	4	-8	/	0	/
COc1ccccc1-c1ccc2c(c1)C(C)(Cc1cc(Cl)ccc1C(F)(F)F)C(=O)N2 (stereo not drawn)	0	4	43*	0	62*	RORg DNA counter=i
Nc1[nH]c(C(=O)c2ccccc2)c(-c2ccc(Cl)cc2Cl)c1C(=O)NCCC1=CCCCC1	/	/	-8	/	/
CN1C(=S)N(c2cccnc2)C(=O)/C1=C\c1ccc(C(C)(C)C)cc1	4	7	-2	0	/
SMILES	HNF4A DNA FP	CSN inh	NR1D1 modulator	aDG glyco up	NR1D1 mod conf	others
COc1ccc(Cl)cc1C(=O)Nc1ccc(NC(C)=O)cc1	-1	104	2	1	/
COC(=O)[C@]1(Cc2ccccc2)N[C@H](c2ccc(-c3ccccc3)cc2)[C@@H]2C(=O)N(C)C(=O)[C@@H]21	7	5	-1	0	/
CCc1nn(CC(=O)NCCCc2ccccc2)c(=O)c2cc3c(OC)cccc3n12	3	-2	31*	0	4
COc1cc(F)cc(-c2ccc3c(c2)c(-c2cccs2)c(-c2cc(OC)cc(OC)c2)n3C)c1	8	-1	4	0	/
N#Cc1c(N)nc(SCC(=O)NC2CCCCC2)c(C#N)c1-c1ccc(Cl)cc1	3	-2	24*	0	25*
COc1ccc(CC(=O)Nc2nn(C)c3nc4c(C)cccc4cc23)cc1	4	-2	28*	0	11
O=c1c2ccccc2[nH]c(=S)n1Cc1ccc2c(c1)OCO2	0	-6	38*	0	48*	RORg DNA counter=>40
COc1cc(OC)c(N(C)S(=O)(=O)c2cccc(C(=O)OCc3c(C)noc3C)c2)cc1Cl	1	1	23*	0	37*	RORg DNA counter=i
Cc1ccc(-c2oc3ncnc(N)c3c2-c2ccc(C)cc2)cc1	-2	1	20*	0	8
Cc1ccc2c(c1)c(/C=C/c1cc[n+](C)cc1)c(C)n2C	180	69	280*	0	224*	RORg DNA counter=i
c1ccc(N(c2ccccc2)c2nc(N3CCCC3)nc(-n3ccnc3)n2)cc1	0	-3	37*	1	58*	RORg DNA counter=8.5*
Cn1nc2c3ccccc3n(Cc3ccccc3)c2nc1=S	-1	4	30*	0	23*
C[C@@H]1OC(C2CCCCC2)N(C)[C@H]2C[C@H]3c4[nH]c5cccc(-c6cccc(F)c6)c5c4CCN3C(=O)[C@@H]12 (stereo partly drawn)	/	/	-3	/	/
CCOc1ccccc1NC(=O)CSc1nc(N)c(C#N)cc1C#N	8	6	84*	0	46*	RORg DNA counter=>40
CCOC(=O)c1ccc(-c2ccc3oc(-c4ccsc4)cc(=O)c3c2)cc1F	0	-5	58*	0	12
COC(=O)C[C@H]1CC[C@@H]2[C@@H](COc3ccc(NC(=O)Nc4ccccc4OC)cc3C(=O)N2C)O1	/	/	3	/	/
O=C(Nc1c(-c2ccccc2)nc2ncccn12)C1CC1	/	/	1	/	/
O=C(Cn1c(=S)[nH]c2ccccc2c1=O)NCCc1ccccc1	-2	-2	31*	0	31*	RORg DNA counter=>40
Clc1ccc([C@H]2OC[C@@]3(CNCCc4c[nH]c5ccccc45)CS[C@H](c4ccc(Cl)cc4)N23)cc1	/	/	-1	/	/
COc1cc(C=Nn2c(-c3ccc(F)cc3)n[nH]c2=S)ccc1OCc1ccccc1	/	/	-19	/	/
CCOC(=O)/C(=C/C=C1\Sc2cc(C)c(C)cc2N1CC)C(C)=O	171	35	32*	2	5
Cc1ccccc1Cc1c(C)nc2nc(SCC(=O)NCCCN3CCCCC3)nn2c1C	9	-4	/	0	/
Cc1ccnc(NS(=O)(=O)c2ccc(NC(=O)c3cc(-c4ccc(Br)cc4)nc4ccccc34)cc2)n1	3	1	39*	0	17*
CC(C)[C@@H]1NC(=O)[C@H]2C[C@@]3(c4ccccc4)c4ccccc4N[C@H]3N2C1=O	/	/	-3	/	/
CCOC(=O)c1c(NC(=O)C2CCCN(S(=O)(=O)c3ccccc3)C2)sc2c1CCCC2 (stereo not drawn)	4	-1	24*	0	103*	RORg DNA counter=>40

Screens: PubChem BioAssay, Sanford-Burnham Center for Chemical Genomics
